From paper PMC12139872 (bioRxiv, 2025)

Experiments:
[1] = molecular target: T1, human glutathione reductase (GSR) (Homo sapiens, UniProt P00390); assay: Differential scanning fluorometry; format: binding; details: 5 μM GSR, 20 μM compound
T1 sequence (P00390 44-522): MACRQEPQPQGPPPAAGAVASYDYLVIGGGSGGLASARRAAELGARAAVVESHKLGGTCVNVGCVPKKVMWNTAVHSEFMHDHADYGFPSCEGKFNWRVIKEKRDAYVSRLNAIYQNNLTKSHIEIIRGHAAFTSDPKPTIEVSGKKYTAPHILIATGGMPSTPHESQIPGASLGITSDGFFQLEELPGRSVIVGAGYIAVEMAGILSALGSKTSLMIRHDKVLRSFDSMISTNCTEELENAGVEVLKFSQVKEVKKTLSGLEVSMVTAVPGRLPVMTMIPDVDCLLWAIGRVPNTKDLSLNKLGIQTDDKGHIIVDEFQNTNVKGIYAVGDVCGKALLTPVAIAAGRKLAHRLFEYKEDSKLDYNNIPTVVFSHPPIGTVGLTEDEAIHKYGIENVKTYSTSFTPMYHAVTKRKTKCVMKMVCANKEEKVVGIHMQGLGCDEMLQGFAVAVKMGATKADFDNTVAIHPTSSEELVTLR
Outline: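 Human GSR (5 µM final), compound (20 µM final) and 5X SYPRO Orange were combined in 20 mM HEPES pH 7.4, 100 mM NaCl, 1% DMSO. Controls: no protein, compound fluorescence, plate autofluorescence, plus 2-AAPA as positive control. Plates were heated from 25 to 95 °C at 1-min steps with FRET-channel readout. Tm was taken from the dRFU derivative, and significance was tested by Student's t-test.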

MOLM-13 = assay: Cytotoxicity of antioxidants; format: cell-based; details: 72-hour treatment
Outline: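 Each antioxidant (GSH, GSSG, tocopherol, ascorbate) was dissolved in sterile water and applied alone to MOLM-13 cells.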

Molecule	toxicity of exogenously supplemented antioxidant to MOLM-13 (in words) (MOLM-13)	concentrations at which antioxidant is toxic to MOLM-13 (MOLM-13)	further results
CC(=O)NC(CSC(=S)Nc1ccc(NC(=S)SCC(NC(C)=O)C(=O)O)cc1)C(=O)O (centres unmarked) [Compound 2-AAPA, 2-AAPA]	–	–	change in melting temperature (Tm) of GSR [1]: significantly changed the melting temperature
N[C@@H](CCC(=O)N[C@@H](CS)C(=O)NCC(=O)O)C(=O)O [GSH, reduced glutathione]	not toxic	–	–
O=C1O[C@H]([C@@H](O)CO)C(O)=C1O [ascorbate]	–	> 15.63 µM	–
Cc1c(C)c2c(c(C)c1O)CC[C@@](C)(CCC[C@H](C)CCC[C@H](C)CCCC(C)C)O2 [tocopherol]	–	higher than 62.5 μM	–
oxidized glutathione [GSSG]	not toxic	–	–
